{"source": "ChEMBL document CHEMBL1250520", "about": "“Antitumor agents. 280. Multidrug resistance-selective desmosdumotin B analogues” (2010)", "key": {"[1]": {"assay": "Anticancer activity against human KBVIN cells after 3 days by SRB assay", "format": "functional", "conditions": "72 h, read-out: ED50 (the source's name)", "in_short": "(§1)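 Cells seeded at 1500–7500 per well, compounds added from DMSO-diluted stock, grown 3 days in RPMI-1640 with 25mM HEPES, 0.25% sodium bicarbonate, 10% FBS and kanamycin. Attached cells fixed in cold 50% TCA, stained with 0.4% sulforhodamine B, absorbance read at 562 nm after dye solubilization. ED50 is the 50% growth-reduction concentration, averaged from at least three independent determinations.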"}, "[2]": {"assay": "Anticancer activity against human Hep3B cells after 3 days by SRB assay", "format": "functional, Hep 3B2", "conditions": "72 h"}, "KB": {"tested_on": "KB", "assay": "Anticancer activity against human KB cells after 3 days by SRB assay", "format": "functional", "conditions": "72 h, read-out: ED50 (the source's name)", "in_short": "as §1"}, "[3]": {"assay": "Anticancer activity against vincristine-resistant human Hep3B cells after 3 days by SRB assay", "format": "functional, Hep 3B2", "conditions": "72 h"}, "Hep 3B2": {"tested_on": "Hep 3B2", "assay": "Selectivity ratio of GI50 for human Hep3B cells to ED50 vincristine-resistant Hep3B cells", "format": "functional"}, "[4]": {"assay": "Selectivity ratio of ED50 for human KB cells to ED50 for human KBVIN cells", "format": "functional", "in_short": "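Ratio of KB ED50 to KB-VIN ED50. Both values come from a 3-day sulforhodamine B assay with absorbance read at 562 nm. Cells were seeded at 1500–7500 per well and dosed from DMSO-diluted stock. Each ED50 is the mean of at least three independent determinations.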"}, "KBVIN [5]": {"tested_on": "KBVIN", "assay": "Induction of apoptosis in human KBVIN cells assessed as DNA fragmentation after 1 days by ELISA", "format": "functional, cell-based", "in_short": "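Apoptosis in KB-VIN cells, including co-treatment with verapamil, read out by a Cell Death Detection ELISA PLUS kit.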"}, "KBVIN [6]": {"tested_on": "KBVIN", "assay": "Inhibition of Pgp efflux pump in human KBVIN cells by calcein AM assay", "format": "cell-based", "in_short": "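KB-VIN cells, 10,000 per well, were grown 24 h in RPMI-1640 with 5% FBS. They were preincubated with compounds for 30 min at 37°C, then given fresh medium with 1 µM calcein-AM plus compounds for 30 min at 37°C in the dark. After cold PBS wash and hypotonic Tris-HCl lysis, fluorescence was read at Ex 494/Em 517 nm. Data pooled from two or more independent experiments.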"}}, "note": "The source made the active and inactive calls. No cut-off for these calls is given here.", "data": [{"smiles": "CCC1=C(O)c2c(oc(-c3ccccc3)cc2=O)C(CC)(CC)C1=O", "note": "[6,8,8-TRIETHYL DESMOSDUMOTIN B]", "values": [{"measurement": "EC50", "setting": "[1]", "value": 1070, "unit": "nM"}, {"measurement": "GI50", "setting": "[2]", "value": 47600, "unit": "nM"}, {"measurement": "EC50", "setting": "KB", "value": "> 237000", "unit": "nM"}, {"measurement": "GI50", "setting": "[3]", "value": 1570, "unit": "nM"}, {"measurement": "RatioGI50", "setting": "Hep 3B2", "value": 30}, {"measurement": "Ratio ED50", "setting": "[4]", "value": ">221"}, {"measurement": "Activity", "setting": "KBVIN [5]", "value": "Active"}, {"measurement": "inhibition", "setting": "KBVIN [6]", "value": "inactive"}]}]}
